Source: ChEMBL document CHEMBL1123853, “A novel class of cardiotonics. Synthesis and pharmacological properties of [4-(substituted-amino)phenyl]pyridazinones and related derivatives” (1987)

Tests used:
Canis familiaris [1] = experiment: Inotropic activity determined by evaluating the % change in Diastolic Blood Pressure (DBP) at a dose of 300 ug/kg administered intravenously […]; type: functional, Canis lupus familiaris
Summary of the method: (§1)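 Mongrel dogs of either sex, 7–15 kg, anesthetized with sodium pentobarbital (30 mg/kg iv), open-chest, intubated and ventilated on room air. Compounds given intravenously. A femoral artery catheter with pressure transducer recorded SBP and DBP. dP/dtmax, right ventricular contractile force, cardiac output and heart rate were also recorded, as % change at each iv dose.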

Canis familiaris [2] = experiment: Inotropic activity determined by evaluating the % change in Diastolic Blood Pressure (DBP) at a dose of 1000 ug/kg administered intravenously […]; type: functional, Canis lupus familiaris; summary of the method: as §1
Canis familiaris [3] = experiment: Inotropic activity determined by evaluating the % change in Heart Rate (HR) at a dose of 1000 ug/kg administered intravenously […]; type: functional, Canis lupus familiaris; summary of the method: as §1
Canis familiaris [4] = experiment: Inotropic activity determined by evaluating the % change in contractile force (CF) of right ventricle at a dose of 1000 ug/kg administered intravenously […]; type: functional, Canis lupus familiaris, Heart right ventricle; summary of the method: as §1
Canis familiaris [5] = experiment: Inotropic activity determined by evaluating the % change in Heart Rate (HR) at a dose of 300 ug/kg administered intravenously […]; type: functional, Canis lupus familiaris, Muscle tissue; summary of the method: as §1
Canis familiaris [6] = experiment: Inotropic activity determined by evaluating the % change in contractile force (CF) of right ventricle at a dose of 300 ug/kg administered intravenously […]; type: functional, Canis lupus familiaris, Heart right ventricle; summary of the method: as §1
Canis familiaris [7] = experiment: Inotropic activity determined by evaluating the maximum rate of rise in left ventricular pressure at a dose of 300 ug/kg administered intravenously […]; type: functional, Canis lupus familiaris, Muscle tissue; summary of the method: as §1
Canis familiaris [8] = experiment: 0 Inotropic activity determined by evaluating the % change in Systolic Blood Pressure (SBP) at a dose of 1000 ug/kg administered intravenously […]; type: functional, Canis lupus familiaris; summary of the method: as §1
Canis familiaris [9] = experiment: Inotropic activity determined by evaluating the maximum rate of rise in left ventricular pressure at a dose of 1000 ug/kg administered intravenously […]; type: functional, Canis lupus familiaris, Muscle tissue; summary of the method: as §1
Canis familiaris [10] = experiment: Inotropic activity determined by evaluating the % change in Cardiac out put (CO)at a dose of 1000 ug/kg administered intravenously […]; type: functional, Canis lupus familiaris; summary of the method: as §1
Canis familiaris [11] = experiment: Inotropic activity determined by evaluating the % change in Systolic Blood Pressure (SBP) at a dose of 300 ug/kg administered intravenously […]; type: functional, Canis lupus familiaris, Muscle tissue; summary of the method: as §1
Canis familiaris [12] = organism: Canis familiaris; experiment: Positive inotropic activity determined in the […](that produced 30% increase in dose- response curves [dP/dt(max)]); type: functional; details: Canis lupus familiaris
Summary of the method: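 In the anesthetized open-chest dog (mongrel, 7–15 kg, pentobarbital 30 mg/kg iv, ventilated on room air), compounds were given intravenously and LV dP/dtmax was recorded. The dose giving a 30% rise in dP/dtmax was read from the dose-response curves. Results are mean ± SEM (n = 3) or mean ± range (n = 2).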

Canis familiaris [13] = organism: Canis familiaris; experiment: Positive inotropic in the isolated papillary muscle of the dog.; type: functional, Canis lupus familiaris
Summary of the method: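 Right ventricular anterior papillary muscle with septum, from mongrel dogs (7–12 kg, pentobarbital 30 mg/kg iv). It was perfused at about 100 mmHg via the septal artery with blood from a heparinized donor dog and paced at 120/min (1 ms pulses, about 1.5× threshold). Isometric tension was recorded. Saline solutions were injected intra-arterially, with amrinone as reference. ED15 (15% rise in developed tension) was taken from log dose-response curves. Results are mean ± SEM (n = 7) or mean ± range (n = 2).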

Canis familiaris [14] = experiment: Inotropic activity determined by evaluating the % change in Cardiac out put (CO)at a dose of 300 ug/kg administered intravenously […]; type: functional, Canis lupus familiaris; summary of the method: as §1

## Cc1cc(O)nnc1-c1ccc(Nc2ccncc2)cc1.Cl
Canis familiaris [1]
  Change of DBP: -0.3%
Canis familiaris [2]
  Change of DBP: 1.4%
Canis familiaris [3]
  Change of HR: 5.8%
Canis familiaris [4]
  Change of CF: 10.5%
Canis familiaris [5]
  Change of HR: -1.3%
Canis familiaris [6]
  Change of CF: -1.1%
Canis familiaris [7]
  dP/dt: -2.2%
Canis familiaris [8]
  Change of SBP: 1.9%
Canis familiaris [9]
  dP/dt: 6.2%
Canis familiaris [10]
  Change of CO: 7.6%
Canis familiaris [11]
  Change of SBP: 0.5%
Canis familiaris [12]
  ED30: > 1 mg/kg
Canis familiaris [13]
  ED15: 165 µg
Canis familiaris [14]
  Change of CO: 9.6%
